# Experimental data: ChEMBL document CHEMBL2424551, “Synthesis, in vitro evaluation and molecular modelling of naphthalimide analogue as anticancer agents” (2013)
# Key:
# Type in all cases: functional
# COLO 205 = test: Growth inhibition of human COLO205 cells at 10 uM after 48 hrs by SRB assay; details: COLO 205, 48 h, read-out: GI
# Procedure, shortened: (§1)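 Cells grown in RPMI 1640 with 5% FBS and 2 mM L-glutamine, plated at 5000–40,000 cells/well by doubling time and preincubated 24 h (37 °C, 5% CO2); a time-zero plate is TCA-fixed. Single dose added, then 48 h incubation. Fixed with cold TCA, stained with 0.4% SRB, dye solubilized in 10 mM Tris base, absorbance at 515 nm; percent growth vs time-zero and untreated control.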
# [1] = Growth inhibition of human HCC2998 cells at 10 uM after 48 hrs by SRB assay; details: HCC 2998, 48 h, read-out: GI; procedure, shortened: as §1
# NCI-H322M = test: Growth inhibition of human NCI-H322M cells at 10 uM after 48 hrs by SRB assay; details: read-out: GI; procedure, shortened: as §1
# NCI-H460 = test: Growth inhibition of human NCI-H460 cells at 10 uM after 48 hrs by SRB assay; details: NCI-H460, 48 h, read-out: GI; procedure, shortened: as §1
# NCI-H23 = test: Growth inhibition of human NCI-H23 cells at 10 uM after 48 hrs by SRB assay; details: NCI-H23, 48 h, read-out: GI; procedure, shortened: as §1
# HOP-92 = test: Growth inhibition of human HOP92 cells at 10 uM after 48 hrs by SRB assay; details: HOP-92, 48 h, read-out: GI; procedure, shortened: as §1
# CCRF-CEM = test: Growth inhibition of human CCRF-CEM cells at 10 uM after 48 hrs by SRB assay; details: read-out: GI; procedure, shortened: as §1
# HL-60(TB) = test: Growth inhibition of human HL-60(TB) cells at 10 uM after 48 hrs by SRB assay; details: HL-60, 48 h, read-out: GI
# Procedure, shortened: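 Single-concentration pass across the 60-line panel in RPMI 1640 with 5% FBS. Cells preincubated 24 h, then exposed 48 h at 37 °C, 5% CO2. Read by SRB staining with absorbance at 515 nm. Percent growth is taken relative to time-zero and untreated controls and reported as percent growth inhibition (GI %).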
# K562 = test: Growth inhibition of human K562 cells at 10 uM after 48 hrs by SRB assay; details: K562, 48 h, read-out: GI; procedure, shortened: as §1
# SR = test: Growth inhibition of human SR cells at 10 uM after 48 hrs by SRB assay; details: read-out: GI
# Procedure, shortened: (§2)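 NCI 60-cell-line screen with a single 10 µM dose. Cells are grown in RPMI 1640 with 5% FBS and 2 mM L-glutamine, plated at 5000–40,000 cells/well according to doubling time, and preincubated 24 h at 37 °C, 5% CO2; time-zero plates are TCA-fixed at that point. Drug exposure is 48 h. Adherent cells are fixed with cold TCA, stained with 0.4% SRB in 1% acetic acid and read at 515 nm. Percent growth is calculated relative to time-zero and untreated controls and reported as GI%.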
# BT-549 = test: Growth inhibition of human BT549 cells at 10 uM after 48 hrs by SRB assay; details: BT-549, 48 h, read-out: GI; procedure, shortened: as §1
# Hs-578T = test: Growth inhibition of human Hs578T cells at 10 uM after 48 hrs by SRB assay; details: read-out: GI; procedure, shortened: as §1
# MCF7 = test: Growth inhibition of human MCF7 cells at 10 uM after 48 hrs by SRB assay; details: MCF7, 48 h, read-out: GI; procedure, shortened: as §1
# MDA-MB-231 = test: Growth inhibition of human MDA-MB-231 cells at 10 uM after 48 hrs by SRB assay; details: MDA-MB-231, 48 h, read-out: GI; procedure, shortened: as §1
# RXF 393 = test: Growth inhibition of human RXF393 cells at 10 uM after 48 hrs by SRB assay; details: RXF 393, 48 h, read-out: GI; procedure, shortened: as §1
# SN12C = test: Growth inhibition of human SN12C cells at 10 uM after 48 hrs by SRB assay; details: read-out: GI; procedure, shortened: as §2
# A498 = test: Growth inhibition of human A498 cells at 10 uM after 48 hrs by SRB assay; details: A498, 48 h, read-out: GI; procedure, shortened: as §1
# ACHN = test: Growth inhibition of human ACHN cells at 10 uM after 48 hrs by SRB assay; details: read-out: GI; procedure, shortened: as §1
# CAKI-1 = test: Growth inhibition of human Caki1 cells at 10 uM after 48 hrs by SRB assay; details: CAKI-1, 48 h, read-out: GI; procedure, shortened: as §1
# SK-OV-3 = test: Growth inhibition of human SKOV3 cells at 10 uM after 48 hrs by SRB assay; details: SK-OV-3, 48 h, read-out: GI; procedure, shortened: as §2
# OVCAR-4 = test: Growth inhibition of human OVCAR4 cells at 10 uM after 48 hrs by SRB assay; details: OVCAR-4, 48 h, read-out: GI; procedure, shortened: as §1
# IGROV-1 = test: Growth inhibition of human IGROV1 cells at 10 uM after 48 hrs by SRB assay; details: IGROV-1, 48 h, read-out: GI; procedure, shortened: as §1
# UACC-62 = test: Growth inhibition of human UACC62 cells at 10 uM after 48 hrs by SRB assay; details: UACC-62, 48 h, read-out: GI; procedure, shortened: as §2
# UACC-257 = test: Growth inhibition of human UACC257 cells at 10 uM after 48 hrs by SRB assay; details: UACC-257, 48 h, read-out: GI; procedure, shortened: as §2
# SK-MEL-28 = test: Growth inhibition of human SK-MEL-28 cells at 10 uM after 48 hrs by SRB assay; details: SK-MEL-28, 48 h, read-out: GI; procedure, shortened: as §1
# MDA-MB-435 = test: Growth inhibition of human MDA-MB-435 cells at 10 uM after 48 hrs by SRB assay; details: MDA-MB-435, 48 h, read-out: GI; procedure, shortened: as §1
# M14 = test: Growth inhibition of human M14 cells at 10 uM after 48 hrs by SRB assay; details: M14, 48 h, read-out: GI; procedure, shortened: as §1
# LOX IMVI = test: Growth inhibition of human LOXIMVI cells at 10 uM after 48 hrs by SRB assay; details: read-out: GI; procedure, shortened: as §1
# U-251 = test: Growth inhibition of human U251 cells at 10 uM after 48 hrs by SRB assay; details: U-251, 48 h, read-out: GI; procedure, shortened: as §2
# SNB-75 = test: Growth inhibition of human SNB75 cells at 10 uM after 48 hrs by SRB assay; details: SNB-75, 48 h, read-out: GI; procedure, shortened: as §2
# SF-295 = test: Growth inhibition of human SF295 cells at 10 uM after 48 hrs by SRB assay; details: SF-295, 48 h, read-out: GI; procedure, shortened: as §1
# SF-539 = test: Growth inhibition of human SF539 cells at 10 uM after 48 hrs by SRB assay; details: SF-539, 48 h, read-out: GI; procedure, shortened: as §1
# HT-29 = test: Growth inhibition of human HT-29 cells at 10 uM after 48 hrs by SRB assay; details: HT-29, 48 h, read-out: GI; procedure, shortened: as §1
# HCT-116 = test: Growth inhibition of human HCT116 cells at 10 uM after 48 hrs by SRB assay; details: HCT-116, 48 h, read-out: GI; procedure, shortened: as §1
compound,measurement,setting,value
O=c1c2cccc3c(N4CCCC4)ccc(c32)c2nc3ccccc3n12,inhibition of growth at 10 µM,COLO 205,36.4%
same,inhibition of growth at 10 µM,[1],29.6%
same,inhibition of growth at 10 µM,NCI-H322M,< 20%
same,inhibition of growth at 10 µM,NCI-H460,83.9%
same,inhibition of growth at 10 µM,NCI-H23,31.8%
same,inhibition of growth at 10 µM,HOP-92,59.3%
same,inhibition of growth at 10 µM,CCRF-CEM,46.3%
same,inhibition of growth at 10 µM,HL-60(TB),28%
same,inhibition of growth at 10 µM,K562,24%
same,inhibition of growth at 10 µM,SR,79.8%
same,inhibition of growth at 10 µM,BT-549,28.8%
same,inhibition of growth at 10 µM,Hs-578T,32.8%
same,inhibition of growth at 10 µM,MCF7,50%
same,inhibition of growth at 10 µM,MDA-MB-231,22.9%
same,inhibition of growth at 10 µM,RXF 393,< 20%
same,inhibition of growth at 10 µM,SN12C,35.2%
same,inhibition of growth at 10 µM,A498,62%
same,inhibition of growth at 10 µM,ACHN,47.6%
same,inhibition of growth at 10 µM,CAKI-1,48.7%
same,inhibition of growth at 10 µM,SK-OV-3,20.9%
same,inhibition of growth at 10 µM,OVCAR-4,21.2%
same,inhibition of growth at 10 µM,IGROV-1,42.9%
same,inhibition of growth at 10 µM,UACC-62,37.5%
same,inhibition of growth at 10 µM,UACC-257,< 20%
same,inhibition of growth at 10 µM,SK-MEL-28,< 20%
same,inhibition of growth at 10 µM,MDA-MB-435,< 20%
same,inhibition of growth at 10 µM,M14,< 20%
same,inhibition of growth at 10 µM,LOX IMVI,48.3%
same,inhibition of growth at 10 µM,U-251,35.3%
same,inhibition of growth at 10 µM,SNB-75,27%
same,inhibition of growth at 10 µM,SF-295,40.2%
same,inhibition of growth at 10 µM,SF-539,< 20%
same,inhibition of growth at 10 µM,HT-29,22.2%
same,inhibition of growth at 10 µM,HCT-116,45.3%
